The source of these data is PMC6560181 (Cell chemical biology, 2018).

Data set [1] concerns polymyxin-susceptible strains of P. aeruginosa and K. pneumoniae. The experiment in a line: MIC by broth microdilution, polymyxin-susceptible strains. It is filed as cell-based.
Data set [2] deals with polymyxin-resistant clinical isolates of P. aeruginosa, A. baumannii and K. pneumoniae. The experiment in a line: MIC by broth microdilution, polymyxin-resistant clinical isolates. It is filed as cell-based. Background: In broth dilution the organism is exposed to a series of concentrations in liquid medium.
Data set [3] relates to mcr isolates of K. pneumoniae and Escherichia coli. The experiment in a line: MIC against mcr isolates. It is filed as cell-based. As to conditions: mcr isolates (Table S4).
For data set [4], the system named is polymyxin-resistant P. aeruginosa strain FADDI-PA070. The experiment in a line: Static time-kill study. The settings on record: for log10 CFU/mL kill: 32 μg/mL, 1–4 h polymyxin B, 0.5–6 h octapeptin C4; for antimicrobial effect in time-kill: 1 or 4 μg/mL. It is filed as cell-based.
For data set [5], the system named is E. coli ATCC 25922 cells. The experiment in a line: Membrane depolarisation diSC3-5 assay. The format is cell-based. The settings on record: 30 min incubation.
The test system of data set [6] is E. coli ATCC 25922 cells. The experiment in a line: Inner membrane permeabilisation, SYTOX Green flow cytometry. As to conditions: 1 h at 37°C. It is filed as cell-based. Background: A flow cytometer gives signals particle by particle.
A short description of data set [7]: Carboxyfluorescein leakage from lipid vesicles. As to conditions: vesicles containing lipid A. An outline of the steps:
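CF-loaded vesicles (50 mM CF; final lipid 5 µM) were made of POPC, POPC/POPG 4:1 or POPC/lipid A 4:1 in 10 mM HEPES pH 7.4 with 150 mM NaCl. Vesicles were exposed for 20 min to lipopeptide at 128–0.06 µg/mL. Leakage was read as CF de-quenching (ex 485 nm, em 520 nm).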

The subject of data set [8] is human red blood cells. The experiment in a line: Haemolysis of human red blood cells. It is filed as cell-based. As to conditions: concentrations up to 100 μg/mL.
A short description of data set [9]: Mouse nephrotoxicity model, kidney histopathology. The format is in vivo, mice. As to conditions: 12 mg/kg sc every 2 h, accumulated dose 72 mg/kg.
In data set [10] the test system is P. aeruginosa FADDI-PA070. Kind of data set: MIC against P. aeruginosa FADDI-PA070. The format is cell-based.
Details of data set [11]: species or system mice. The settings on record: mouse, in vivo, iv, 10 mg/kg.
Data set [12] is classed as in vitro ADME. As to conditions: rat.
A short description of data set [13]: Acute toxicity after subcutaneous dose in mice. The format is in vivo. As to conditions: subcutaneous dose of 40 mg/kg.

With colistin, the MIC in data set [1] lay within 0.25 to 1 µg/mL; in data set [2], 4 to 128 µg/mL; in data set [3], 4 to 16 µg/mL. Moreover, the “log10 CFU/mL kill” value in data set [4] is listed as “poor killing activity”. Besides, the “antimicrobial effect in time-kill” value in data set [4] was “no antimicrobial effect”. Moreover, the membrane depolarisation entry in data set [5] was “induced membrane depolarisation”. Further, the “membrane disruption (SYTOX Green uptake)” value in data set [6] is “disrupted both the outer and inner membranes”. Besides, in data set [7], the “leakage from lipid vesicles” value is “destabilised the membrane”. In addition, the haemolysis entry in [8] is “no detectable haemolysis”. In [9], the kidney histopathology lesions entry is on record as “severe Grade 1–2 lesions”.

Consider polymyxin B, for which the minimum inhibitory concentration (MIC) is 0.25 to 1 µg/mL in data set [1], 4 to 128 µg/mL in data set [2], 4 to 16 µg/mL in [3] and not below 128 µg/mL in data set [10]. In addition, in data set [4], the “log10 CFU/mL kill” value is given as “six”. Besides, the “antimicrobial effect in time-kill” value in data set [4] was “no antimicrobial effect”. Moreover, the “final log10 CFU/mL reduction” value in [4] (24 h, after regrowth) is on record as “three”. Moreover, the membrane depolarisation entry in [5] is listed as “induced membrane depolarisation”. Moreover, the “membrane disruption (SYTOX Green uptake)” value in data set [6] is “disrupted both the outer and inner membranes”. Also, the “leakage from lipid vesicles” value in [7] was “destabilised the membrane”. The same substance displayed a half-life in data set [11] of 3.6 h. This substance also yielded a total clearance in [11] of 7.3 mL/min/kg. The same substance gave a plasma protein binding in data set [12] of 83%. The acute toxic effects entry in data set [13] is recorded as “acute toxic effects”.

By MIC is commonly meant the lowest concentration found to suppress growth. The half-life is the time in which the quantity being followed falls by half. A higher half-life goes with slow decline.
